# Screening results as filed in PubChem BioAssay.
# SIAE inh: blocks human sialic acid acetylesterase; inhibition, % at 9.66 µM; Q9HAT2; hit rate 0.69% among 370,000; SIAE FP-Rh probe binding, fluorescence polarization;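 active = inhibition above a cutoff: mean of compounds within the control limits plus 3 SD of those, cut at about 17% in these data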;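 note: 0% = plate median of compound wells and 100% = probe without SIAE protein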
# mABHD4 FP: inhibits mouse alpha/beta hydrolase domain 4; purified mABHD4, FP-Rh probe fluorescence polarization; inhibition, % at 8.92 µM; hit rate 0.54% among 370,000; AID 720543;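 active = inhibition exceeding the mean over every tested compound plus 3 SD, cut at about 30% in these data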;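 note: 0% = plate median of compound wells and 100% = S159A mutant with DMSO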
#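 Assay system: mouse ABHD4 enzyme, wild type / Also added: fluorescent activity-based probe FP-Rh / Doses: single nominal dose of 8.92 µM, 0.89% DMSO final / Timing: 45 min compound pre-incubation plus 60 min probe step, 25 °C / Signal: FP readout, ex 525 nm / em 598 nm / Control set: S159A mutant/DMSO as 100%, compound-well median as 0%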
# TCR CD3 inh: blocks the human TCR-CD3 interaction; TAMRA-labeled TCR probe fluorescence, biochemical; hit rate 0.37% among 360,000; AID 651800; inhibition, % at 9.4 µM; in the data active = inhibition above about 19%;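 note: recombinant mutant TCR 2C K166C tagged with TAMRA read by polarization; 0% = receptor in buffer alone and 100% = receptor with positive control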
# HTRA1 inhibitor: HTRA1 (human) protease inhibition; recombinant HTRA1, FP-rhodamine activity-based probe, fluorescence polarization; inhibition, % at 5.96 µM; hit rate 0.5% among 340,000; AID 504803; in the data active = inhibition above about 36%;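 note: 0% = enzyme with DMSO and 100% = wells lacking enzyme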
# Target sequence (Q92743 whole entry, looked up): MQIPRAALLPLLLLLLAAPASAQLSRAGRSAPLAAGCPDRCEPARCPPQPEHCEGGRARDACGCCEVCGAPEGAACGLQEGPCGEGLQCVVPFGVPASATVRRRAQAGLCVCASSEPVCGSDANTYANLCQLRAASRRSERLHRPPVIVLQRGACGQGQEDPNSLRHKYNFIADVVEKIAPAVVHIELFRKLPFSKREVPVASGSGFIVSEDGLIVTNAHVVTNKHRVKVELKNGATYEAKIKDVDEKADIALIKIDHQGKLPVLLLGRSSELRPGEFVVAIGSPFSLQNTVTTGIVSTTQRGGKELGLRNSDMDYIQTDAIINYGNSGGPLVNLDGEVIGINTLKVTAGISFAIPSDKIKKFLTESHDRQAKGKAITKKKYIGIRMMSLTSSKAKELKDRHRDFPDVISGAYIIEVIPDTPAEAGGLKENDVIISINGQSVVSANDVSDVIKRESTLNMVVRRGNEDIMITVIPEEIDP
# rCAG RNA binder: molecules binding r(CAG) RNA repeats; r(CAG) RNA repeat, TO-PRO-1 dye displacement fluorescence; inhibition, % at 3 µM; hit rate 1.3% among 370,000; AID 651821;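 active = inhibition above the plate cutoff, the mean of all test compounds on that plate plus 3 SD, cut at about 35% in these data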;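 note: 0% = DMSO alone and 100% = 100 µM mitoxantrone as full dye displacement; higher means more dye released from RNA so lower well fluorescence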
# HTRA1 conf: confirmation of human HTRA1 inhibitors | shares compounds with HTRA1 inhibitor | recombinant HTRA1, FP-rhodamine activity-based probe, fluorescence polarization | inhibition, % at 5.96 µM | hit rate 66% among 1,600 | AID 540248;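 active = mean inhibition over three repeats above a set limit taken from the earlier primary screen, cut at about 37% in these data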;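 note: 0% = HTRA1 with DMSO and 100% = wells lacking HTRA1; inhibitors block probe binding so polarization drops and inhibition rises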
# * hit, by the source's call; · = no result shown. Sampled rows, rich in hits. Any-hit rate of the full collection: about 2.5%.
SMILES,SIAE inh,mABHD4 FP,TCR CD3 inh,HTRA1 inhibitor,rCAG RNA binder,HTRA1 conf
Cc1ccc(Nc2c(-c3ccccn3)nc3ccc(C)cn23)cc1,8.3,10.7,-4.0,55.3*,-4.5,57.5*
CC1(OC(=O)C2CCCC2)C(=O)C=C2C=C(c3ccsc3)N(Cc3ccccc3)C=C2C1=O (stereo unspecified),4.8,23.6,-3.1,37.9*,3.8,30.8
Nc1c(Cl)ncnc1N/N=C/c1ccc2ccccc2n1,5.2,27.3,4.0,79.4*,5.9,72.0*
Cc1oc2c(O)c(O)ccc2c(=O)c1-c1cnn(-c2ccccc2)c1,5.4,21.7,9.8,60.8*,19.3,92.3*
CCCNC(=O)Nc1ccc(C)cc1C,-10.7,-2.4,-3.0,1.8,-0.3,·
CC1=C/C(=C(\c2ccc(O)c(C)c2)c2ccccc2S(=O)(=O)O)C=CC1=O,3.8,0.1,4.9,-3.5,6.0,·
COC(=O)[C@@]12C[C@@H](CC(=O)N3CCN(C(=O)C4CC4)CC3)C(=O)N(Cc3cccc4ccccc34)C1=CCC(C)(C)C2,8.4,-1.9,5.5,·,9.5,·
[O-][n+]1cccc2c(Br)cc(Br)c(O)c21,0.0,16.9,4.9,71.5*,6.9,40.6*
COc1cccc2nc3cc(C)c(C)cc3nc12,10.6,28.1,7.1,47.9*,26.5,5.9
CCCc1cc(=O)oc2cc(OCC(=O)NC(Cc3c[nH]c4ccc(O)cc34)C(=O)O)c(Cl)cc12 (stereo unspecified),11.4,11.6,-3.2,3.4,19.2,·
COc1ccc(-n2sc3c(c2=S)-c2cc(OC)ccc2NC3(C)C)cc1,12.9,6.2,2.2,8.8,7.1,·
Cc1ccnc(Nc2nc(-c3ccc(O)cc3O)cs2)c1,10.1,19.0,8.1,37.0*,30.2,44.4*
O=C(Oc1c(Cl)cc(Cl)c2cccnc12)c1cccc([N+](=O)[O-])c1,·,·,·,55.4*,·,40.1*
Oc1ccccc1NCC(O)Cn1ccc2ccccc21 (stereo unspecified),10.2,26.6,0.2,53.9*,13.0,20.7
Cc1ccn2c(Nc3ccc4c(c3)OCO4)c(-c3ccccn3)nc2c1,25.1*,21.5,7.4,64.0*,-6.6,74.6*
Cc1ccc(N=Cc2cc(Cc3ccccc3Cl)cc([N+](=O)[O-])c2O)c(O)c1,·,·,·,70.6*,·,65.4*
CCOC(=O)N1CCN(S(=O)(=O)c2ccc(C(=O)NNc3nc4c(C)cccc4s3)cc2)CC1,10.7,23.0,4.6,47.6*,75.5*,168.4*
COc1ccc(OCc2nn3c(-c4ccco4)nnc3s2)cc1,-0.1,-2.7,-3.1,-8.5,2.0,·
CCCc1ccc(O)c(N=Cc2cc(Br)cc(OCC)c2O)c1,-2.1,18.2,-5.0,41.2*,13.5,55.2*
CCN(CC)C(=O)c1ccc(-c2nnc(Nc3ccc(O)cc3)c3ccccc23)cc1,4.5,-5.2,-10.7,40.7*,2.2,25.5
CCCc1cc(N2CCC(C(N)=O)CC2)nc(-c2ccccc2)n1,-5.4,3.1,-7.8,3.4,-5.0,·
COc1ccccc1NC(=O)c1c(C)oc2c1CCCC2,-1.1,-4.6,-3.2,-6.3,0.2,·
COC(=O)CN1C(=O)N/C(=C/c2ccc(OC)cc2)C1=O,-1.7,-3.1,4.1,-2.9,-3.0,·
Cc1cc(S(=O)(=O)Nc2nc(CN3CCOCC3)nc3sc4c(c23)CCCC4)ccc1F,-2.9,-2.8,3.7,-0.1,30.5,·
O=C(O)C1OC(Oc2cc3oc(-c4ccccc4)cc(=O)c3c(O)c2O)C(O)C(O)C1O (stereo unspecified),4.9,21.0,1.2,44.6*,12.8,42.7*
SMILES,SIAE inh,mABHD4 FP,TCR CD3 inh,HTRA1 inhibitor,rCAG RNA binder,HTRA1 conf
COc1ccc2c(c1)NC(C)(C)C=C2C,10.6,13.6,4.1,45.5*,11.6,5.3
O=C(COc1ccccc1C(=O)N/N=C\c1ccc(O)c(O)c1)N/N=C/c1ccc(O)c(O)c1,·,·,·,47.2*,·,58.6*
CC1(OC(=O)C2CCCC2)C(=O)C=C2C=C(c3ccsc3)N(c3ccccc3)C=C2C1=O (stereo unspecified),5.6,19.7,-3.1,39.3*,18.8,32.5
CN1CCN(C(=O)c2cc3c(c(-c4cccc(Br)c4)n2)[C@H](CCO)N(S(=O)C(C)(C)C)C3)CC1 (stereo partly specified),-3.2,-1.2,5.2,·,5.1,·
Cc1ccc(S(=O)c2ccc([N+](=O)[O-])c3nonc23)cc1 (stereo unspecified),-12.2,44.3*,-3.2,43.1*,63.4*,72.7*
O=C(NCC(c1ccco1)N1CCCC1)c1ccc(S(=O)(=O)Nc2ccccc2Cl)cc1 (stereo unspecified),-1.2,-1.9,-1.0,4.1,30.4,·
CC(C)(C)c1ccc(OCc2ccc(C(=O)N/N=C/c3ccc(O)c(O)c3)cc2)cc1,13.5,24.9,2.5,45.3*,17.2,81.5*
Cc1cccc(OCCn2cnc(Cl)c2Cl)c1,-3.6,-4.2,4.5,-4.1,-1.5,·
CCC(C)(C)n1nnnc1C(c1cccnc1)N1CCCc2ccccc21 (stereo unspecified),3.5,6.5,3.5,-3.9,-8.5,·
CC(C)c1ccc(Nc2c([N+](=O)[O-])c(=O)n(C)c3ccccc23)cc1,-1.8,2.6,-6.0,-25.8,0.9,·
O=C(C=Cc1ccccc1O)c1ccccc1O,-7.6,-19.0,-1.4,-13.9,3.8,·
Cc1cc(C)c2c(n1)sc1c(O)cc(=O)[nH]c12,-1.1,-1.7,1.1,-0.3,15.3,·
CCOC(=O)N1CCN(S(=O)(=O)c2ccc(C(=O)NNc3nc4ccc(Cl)cc4s3)cc2)CC1,·,·,·,51.0*,·,77.6*
COc1ccc(/C=C/C(=O)c2cc(Cl)ccc2O)c(OC)c1,-9.9,-9.1,-0.5,-39.0,5.4,·
O=C1CC(/C=C/c2ccco2)=Nc2ccccc2N1,·,·,·,43.5*,·,-1.4
CN1C(=O)CC(c2ccccc2)CC1=O,-8.6,0.7,4.4,-2.1,-0.1,·
O=C(CCNS(=O)(=O)c1ccccc1)NCCCSc1ccccc1,3.5,-11.4,0.3,0.3,-5.9,·
CC(C)n1cnc2c(NCc3ccccc3)cc(N[C@H](C)CO)cc21,·,·,·,44.8*,·,33.3
CCOc1ccc(NC(=O)c2ccc3c(SCC(=O)O)c4c(nc3c2)CCCC4)cc1,-4.8,-4.9,0.0,-8.6,3.8,·
c1ccc(-c2nnc(-c3ccccn3)nc2NC2CCCCC2)cc1,-1.3,5.0,0.1,65.0*,-1.7,80.1*
CCOC(=O)c1c(-c2ccccc2)oc2cc(CN(C)C)c(O)c(CN(C)C)c12,3.0,13.8,-0.7,43.6*,-27.6,50.8*
CCc1ccc(CNc2ccc(N3CCN(C(C)=O)CC3)cc2)cc1,8.1,27.3,-1.6,42.5*,-1.5,4.2
O=C1CC(/C=C/c2ccccn2)=Nc2ccccc2N1,5.4,13.0,0.5,6.8,5.4,·
O=C(Nc1ccc(OCC(F)(F)C(F)F)c(C(F)(F)F)c1)c1ccccc1O,-53.2,-74.7,-7.5,-28.7,29.4,·
CC1=CCC2C(=O)N(c3cccc(C(=O)N(C)C4CCCCC4)c3)C(=O)C2C1 (stereo unspecified),14.7,-2.8,-1.7,5.5,-8.0,·
Cc1ccc(Nc2c(-c3ccccn3)nc3cc(C)ccn23)cc1,8.2,9.6,4.0,43.7*,-1.4,61.5*
